Assay results published in paper PMC9830076 (International Journal of Nanomedicine, 2023).
Counter-ions that a name gives are not always drawn.

Experiments:
Caco-2 cells = assay: Endocytosis and intracellular trafficking mechanism with pathway inhibitors; type: cell-based; details: for effect of intracellular transport inhibitor on the content of intracellular 6-MP: 200 μM 6-MPNs, 2 h; for effect of endocytosis inhibitor on the internalization of 6-MPNs: 100 μM 6-MPNs, 0.5 h, intracellular 6-MP by HPLC
Outline: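 Caco-2 cells in 12-well plates at 1×10^5 cells/mL, grown to 90% confluency, preincubated 0.5 h with inhibitors, PBS-washed ×3. Endocytosis inhibitors (MβCD, genistein, EIPA, Cyt D, CPZ, dynasore) co-incubated with 100 μM test nanoparticles or crystals, 37°C, 0.5 h. Trafficking inhibitors (BFA, monensin, Baf-A1, nocodazole) with 200 μM, 37°C, 2 h. Inhibitor levels as in preincubation; intracellular 6-MP by HPLC.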

MRP4 transporter = biological target: T1, MRP4 transporter (Homo sapiens, UniProt O15439); assay: Effect of MRP4 transporter; type: cell-based; details: Caco-2 cells, indomethacin 30 μM, 100 μM 6-MPNs or 6-MPCs, 2 h
T1 sequence (O15439 1-1325): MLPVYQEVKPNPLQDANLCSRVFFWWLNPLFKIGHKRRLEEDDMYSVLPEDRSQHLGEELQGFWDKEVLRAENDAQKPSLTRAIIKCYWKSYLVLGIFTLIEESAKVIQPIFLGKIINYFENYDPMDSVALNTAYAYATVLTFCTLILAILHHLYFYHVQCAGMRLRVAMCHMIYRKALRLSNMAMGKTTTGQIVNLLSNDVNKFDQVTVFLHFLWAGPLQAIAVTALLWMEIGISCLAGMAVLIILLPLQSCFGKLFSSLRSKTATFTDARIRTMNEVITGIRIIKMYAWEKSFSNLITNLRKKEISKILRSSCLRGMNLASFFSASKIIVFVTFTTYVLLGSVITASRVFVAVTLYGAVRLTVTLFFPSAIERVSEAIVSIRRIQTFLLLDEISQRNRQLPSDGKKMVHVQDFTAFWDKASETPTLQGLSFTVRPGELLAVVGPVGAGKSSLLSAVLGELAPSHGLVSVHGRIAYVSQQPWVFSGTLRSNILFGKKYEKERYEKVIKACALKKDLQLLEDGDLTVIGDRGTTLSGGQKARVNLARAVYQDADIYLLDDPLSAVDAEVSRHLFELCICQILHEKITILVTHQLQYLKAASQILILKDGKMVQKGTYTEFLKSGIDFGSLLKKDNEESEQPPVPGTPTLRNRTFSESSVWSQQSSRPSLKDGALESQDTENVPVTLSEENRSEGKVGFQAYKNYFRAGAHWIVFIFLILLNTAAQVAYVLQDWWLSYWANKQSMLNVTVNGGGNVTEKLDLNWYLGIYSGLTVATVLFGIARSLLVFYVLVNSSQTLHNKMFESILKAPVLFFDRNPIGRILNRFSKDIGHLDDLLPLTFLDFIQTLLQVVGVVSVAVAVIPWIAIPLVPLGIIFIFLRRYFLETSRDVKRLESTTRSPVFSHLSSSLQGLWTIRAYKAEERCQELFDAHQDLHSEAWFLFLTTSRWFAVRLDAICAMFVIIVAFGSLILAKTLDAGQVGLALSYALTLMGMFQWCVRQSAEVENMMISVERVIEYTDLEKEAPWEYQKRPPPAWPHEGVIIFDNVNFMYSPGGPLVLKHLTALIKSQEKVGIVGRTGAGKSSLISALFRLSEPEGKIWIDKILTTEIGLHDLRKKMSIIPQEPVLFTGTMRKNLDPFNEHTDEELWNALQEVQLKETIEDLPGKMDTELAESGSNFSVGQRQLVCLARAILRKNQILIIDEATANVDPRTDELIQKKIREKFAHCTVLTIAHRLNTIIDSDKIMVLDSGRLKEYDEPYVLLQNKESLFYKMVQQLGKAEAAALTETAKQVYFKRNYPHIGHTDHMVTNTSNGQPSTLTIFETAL
Outline: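 Caco-2 cells grown in 6-well plates to 90% confluency, preincubated 0.5 h at 37°C with 30 μM indomethacin (MRP4 inhibitor), PBS-washed ×3, then exposed 2 h to 100 μM test nanoparticles or crystals plus 30 μM indomethacin; controls without indomethacin. Cells PBS-washed and RIPA/1% PMSF-lysed; 6-MP in lysate by HPLC, total protein by BCA.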

[1] = low solubility and high permeability; cited from earlier work

Row | Molecule | effect of intracellular transport inhibitor on the content of intracellular 6-MP (Caco-2 cells) | effect of endocytosis inhibitor on the internalization of 6-MPNs (Caco-2 cells) | further results
1 | COC(=O)Nc1nc2ccc(C(=O)c3cccs3)cc2[nH]1 [Nocodazole, nocodazole] | significantly enhanced | – | –
2 | CCN(c1nc(N)c(C(=O)NC(=N)N)nc1Cl)C(C)C [EIPA, ethyl-isopropyl-amiloride] | – | obviously reduced | –
3 | CN(C)CCCN1c2ccccc2Sc2ccc(Cl)cc21 [CPZ, chlorpromazine hydrochloride] | – | less influence | –
4 | O=c1c(-c2ccc(O)cc2)coc2cc(O)cc(O)c12 [Genistein, genistein] | – | less influence | –
5 | COc1ccc2c(c1)c(CC(=O)O)c(C)n2C(=O)c1ccc(Cl)cc1 [indomethacin] | – | – | effect on intracellular accumulation of 6-MP (MRP4 transporter): increased
6 | C=C1[C@@H](C)[C@H]2[C@H](Cc3ccccc3)NC(=O)[C@]23[C@H](OC(C)=O)/C=C/[C@@](C)(O)C(=O)[C@@H](C)C/C=C/[C@H]3[C@@H]1O [Cyt D, cytochalasin D] | – | less influence | –
7 | Sc1ncnc2nc[nH]c12 [6-MP, 6-Mercaptopurine] | – | – | biopharmaceutic classification system (BCS) class [1]: class II
8 | C[C@H]1CCC/C=C/[C@@H]2C[C@H](O)C[C@H]2[C@H](O)/C=C/C(=O)O1 [Brefeldin A] | significantly enhanced | – | –
9 | CO/C1=C\C(C)=C\[C@@H](C)[C@@H](O)[C@@H](C)C/C(C)=C/C=C/[C@H](OC)[C@@H]([C@@H](C)[C@@H](O)[C@H](C)[C@@]2(O)C[C@@H](O)[C@H](C)[C@@H](C(C)C)O2)OC1=O [Bafilomycin A1] | significantly enhanced | – | –
10 | CC[C@@]1([C@@H]2O[C@@H]([C@H]3O[C@@](O)(CO)[C@H](C)C[C@@H]3C)C[C@@H]2C)CC[C@H]([C@]2(C)CC[C@]3(C[C@H](O)[C@@H](C)[C@@H]([C@@H](C)[C@@H](OC)[C@H](C)C(=O)O)O3)O2)O1 [Monensin] | significantly enhanced | – | –
11 | Methyl-beta-cyclodextrin [MβCD] | – | obviously reduced | –
12 | O=C(N/N=C/c1ccc(O)c(O)c1)c1cc2ccccc2cc1O [Dynasore, dynasore] | – | obviously reduced | –
